Assay results taken from PubChem BioAssay AID504768 (Southern Research Specialized Biocontainment Screening …, 2011).
Active and inactive are the calls of the source.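 The calls were made as follows: active = phage lysis blocked by at least 50% at any tested concentration; inactive = the rest.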

Assay: K1F phage lysis inhibition in UTI89, confirmation, capsule biogenesis inhibitor project, UTI89 strain, C7 control, set 4 (AID 504768)
Details: E. coli UTI89 K1F phage lysis inhibition, OD600; series mostly up to 300 µM; inhibition of phage lysis: at the top concentration
Outline: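 System: E. coli UTI89 K1 and kpsM mutant; Medium: LB, cultures diluted 1:100; Probe or stimulus: K1F phage, added after compound pre-incubation; Doses: DMSO at 1% final; Schedule: 1.25 h compound pre-incubation at 37 °C shaking, lysis read 3 h post-phage; Technique: OD600 absorbance; Repeats: four replicate wells per compound concentration.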

Inhibition of phage lysis, inactive:
O=C(Nc1nc2ccc(F)cc2s1)c1ccccn1 0%, O=C(Nc1nc2ccccc2s1)c1cccnc1 0%, O=C(Nc1nc2c(F)cccc2s1)c1ccccn1 0%, O=C(Nc1nc2c(F)cc(F)cc2s1)c1cccnc1 0%, O=C(Nc1nc2c(F)cc(F)cc2s1)c1ccncc1 0%, O=C(Nc1nc2c(Cl)cc(Cl)cc2s1)c1ccccn1 0%, Cc1cc(C)c2nc(NC(=O)c3ccccn3)sc2c1 0%, O=C(Nc1nc2ccccc2s1)c1ccncc1 0%, O=C(Nc1nc2c(F)cc(F)cc2s1)c1ccccc1 0%
